Assay outcomes (PubChem BioAssay)
Sampled rows, rich in hits. Any-hit rate of the full collection: about 1.3%.
MT1-MMP act inh = inhibitors of human MT1-MMP activation; 360,000 tested, 0.061% active; HT1080 RFP-PRO-GFP cells, GFP/RFP ratio fluorescence, overnight; percent of plate control window, DMSO zero; GFP/RFP ratio change, % at 20 µM; P50281; AID 651647;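 active means GFP/RFP ratio change of at least 30% with cell ATP level not reduced by more than half and red fluorescence within 50% of control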
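Material: RFP-PRO-GFP reporter HT1080 cells. Dosing: single-point 20 µM compound, 1% DMSO. Controls: DMSO and RFP-L50D-GFP cell wells. Timing: cells overnight before dosing, compound overnight, 37 °C, 5% CO2. Measure: GFP/RFP fluorescence ratio.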
DAGLB inh = diacylglycerol lipase beta (human) inhibition; Q8NCG7; HEK293T DAGLB membrane lysate, EnzChek fluorogenic substrate; inhibition, % at 5.17 µM; 340,000 tested, 0.059% active; AID 504411; in the data active means inhibition above about 34%;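 further: 0% = enzyme with vehicle and 100% = wells lacking enzyme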
FAS-TE inh = blocks the thioesterase domain of human fatty acid synthase; P49327; recombinant FAS-TE, OMFH fluorogenic substrate, fluorescence endpoint; inhibition, % at 15 µM; 360,000 tested, 0.67% active; AID 602261;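 active means compounds whose normalised, plate-corrected inhibition of enzyme fluorescence in the single-dose primary screen is 50% or more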;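 further: 0% = DMSO with enzyme and 100% = substrate without enzyme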
hiPSC survival = increases survival of single human iPS cells | hiPSC single-cell survival, ATPlite luminescence; 100% = ROCK inhibitor wells, 0% = DMSO | survival enhancement, % at 20 µM | 360,000 tested, 0.044% active; in the data active means survival enhancement above about 18%;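 further: cells exposed to compounds for 16 hours before the ATP read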
SKN-1 inh = blocks SKN-1 activity in C. elegans | AID 624304 | inhibition, % at 21.8 µM | C. elegans VP596 Pgst-4::GFP/RFP ratio, acrylamide-induced, 24 h | 360,000 tested, 0.49% active;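 active means interference check ratio from 0.5 to 1.5 plus GFP to RFP signal ratio inhibition reaching or exceeding a fixed threshold, cut at about 30% in these data, passing the limit was not always enough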
DAGLB inh conf = DAGLB (human) inhibition, confirmation screen; 190 tested, 73% active; shares compounds with DAGLB inh; AID 504445; HEK293T DAGLB membrane lysate, EnzChek fluorogenic substrate; inhibition, % at 5.17 µM;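 active means mean inhibition over triplicate wells above a set limit taken from the primary lipase screen, cut at about 34% in these data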;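 further: 0% = DAGLB with DMSO and 100% = wells lacking DAGLB enzyme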
FAS-TE inh conf = FAS thioesterase (human) inhibition, confirmation. 2,300 tested, 45% active. recombinant FAS-TE, OMFH fluorogenic substrate, fluorescence. shares compounds with FAS-TE inh. AID 624325. inhibition, % at 15 µM;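 active means compounds inhibiting the enzyme by at least 50% at 15 µM in any one of the replicates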;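 further: 0% = enzyme with DMSO only and 100% = wells lacking enzyme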
Active calls of the source: *; / = not tested or not shown.

SMILES | MT1-MMP act inh | DAGLB inh | FAS-TE inh | hiPSC survival | SKN-1 inh | FAS-TE inh conf | others
C[C@H]1C/C=C/[C@H]2[C@H](O)[C@H](C)[C@@](C)(O)[C@H]3[C@H](Cc4ccccc4)NC(=O)[C@]32[C@H](O)/C=C/[C@](C)(O)C1 | 1.5 | / | -6.4 | 0.5 | 8.3 | /
O=C1NCN(c2ccccc2)C12CCN(C(c1ccnc3ccccc13)c1nnnn1-c1ccc3c(c1)OCCO3)CC2 (stereo unspecified) | 0.1 | / | 13.7 | -0.9 | -4.7 | /
CC(C)c1cccc(C(C)C)c1OCCn1ccnc1 | -1.0 | -3.0 | -8.5 | -0.8 | 34.2* | /
COc1ccc(C(c2nnnn2-c2ccc(OC)cc2)N2CCC(n3c(=O)[nH]c4ccccc43)CC2)cc1 (stereo unspecified) | -6.8 | / | 25.4 | 0.0 | -12.0 | /
COc1ccc(-n2nnnc2C(c2cc3ccccc3o2)N2CCC(n3c(=O)[nH]c4ccccc43)CC2)cc1 (stereo unspecified) | 16.3 | / | 40.3 | -1.1 | 5.0 | /
O=c1[nH]c2ccccc2n1C1CCN(C(c2cc3ccccc3o2)c2nnnn2-c2ccc3c(c2)OCCO3)CC1 (stereo unspecified) | -30.7 | / | 65.8* | -1.6 | -0.8 | 13.2
CCC(=NCc1cc(OC)cc(OC)c1)c1c(O)[nH]c(=O)[nH]c1=O | -4.2 | 1.5 | -1.1 | -0.5 | 6.0 | /
COc1cccc(C(c2nnnn2C(C)(C)C)N2CCC3(CC2)C(=O)NCN3c2ccccc2)c1OC (stereo unspecified) | -1.7 | / | 12.5 | 4.2 | -9.2 | /
N#Cc1ccc2nc(-c3ccc(CN4CCC(n5c(=O)[nH]c6ccccc65)CC4)cc3)c(-c3ccccc3)nc2c1 | -26.6 | / | 93.1* | 0.9 | -3.9 | 7.4
O=C(Nc1ccc(OC(=O)N2CCCC2)cc1)N1CCOCC1 | 4.5 | -0.9 | -7.8 | 3.8 | 38.1* | /
O=c1[nH]c2ccccc2n1C1CCN(C(c2cccc3ccccc23)c2nnnn2-c2ccc3c(c2)OCCO3)CC1 (stereo unspecified) | -10.6 | / | 71.5* | 5.6 | 8.6 | 14.1
O=C1C2CCCC1C(N1CCCC1)CC2 (stereo unspecified) | -0.8 | -1.9 | -9.4 | 1.9 | 8.0 | /
Cc1cccc(C)c1-n1nnnc1C(c1cccc2ccccc12)N1CCC(n2c(=O)[nH]c3ccccc32)CC1 (stereo unspecified) | -12.2 | / | 85.5* | 3.2 | 3.7 | 17.2
O=C1NC(=S)N(c2ccc(Cl)cc2)C(=O)/C1=C/N1CCN(C(=O)c2ccco2)CC1 | -12.4 | 3.3 | -3.4 | -0.9 | 43.8* | /
O=C1NCN(c2ccccc2)C12CCN(C(CCc1ccccc1)c1nnnn1-c1ccc3c(c1)OCCO3)CC2 (stereo unspecified) | -7.9 | / | 64.7* | 0.5 | -0.5 | 21.7
O=[N+]([O-])c1cc(O)c(O)c([N+](=O)[O-])c1 | 8.9 | 41.5* | 7.5 | -0.8 | 8.2 | / | DAGLB inh conf=33.1
Oc1ccc(O)c2c1C1(Cl)C(Cl)=C(Cl)C2(Cl)C1(Cl)Cl | 4.1 | 1.1 | 51.4* | -3.0 | 8.1 | 50.3*
CCc1cc(=O)[nH]c(SCCCF)n1 | 2.1 | -1.6 | -5.2 | -3.6 | 1.1 | /
COc1ccc2c(c1)NP(=S)(c1ccccc1)N2C (stereo unspecified) | 5.0 | 0.0 | 7.8 | 0.1 | 54.3* | /
CC12CN3CC(C)(CN(C1)C3c1cccs1)C2=O (stereo unspecified) | 1.2 | -0.9 | -5.0 | -0.3 | -3.9 | /
O=[N+]([O-])c1ccccc1CN1CC=C(c2ccc(F)cc2)CC1 | -1.5 | -10.4 | 25.7 | 0.3 | 5.7 | /
O=c1[nH]c2ccccc2n1C1CCN(C(CCc2ccccc2)c2nnnn2C2CCCCC2)CC1 (stereo unspecified) | -27.6 | / | 55.0* | 0.5 | -2.6 | 19.0
CC(NS(=O)(=O)OCC(Cl)(Cl)Cl)c1ccccc1 (stereo unspecified) | -3.3 | -1.0 | -3.4 | -1.2 | 0.2 | /
CCOC(=O)[C@]12Cc3c(cc(OC)c(OC)c3OC)[C@H]1N(C1CCCCC1)C(=O)c1ccccc12 | -24.1 | / | 81.4* | -1.8 | -3.1 | 61.8*
Oc1c(Br)c(Br)c(Br)c(Br)c1Br | 0.8 | 24.1 | 60.2* | -1.7 | 15.4 | 72.5*
SMILES | MT1-MMP act inh | DAGLB inh | FAS-TE inh | hiPSC survival | SKN-1 inh | FAS-TE inh conf | others
CC(C)CN1CCN(Cc2ccc(F)cc2Cl)CC1CCO (stereo unspecified) | -4.7 | -3.4 | -1.6 | 0.1 | 1.9 | /
CCOC(=O)[C@]12Cc3ccc(C)cc3[C@H]1N(C1CCCCC1)C(=O)c1ccccc12 | -32.5 | / | 79.8* | -1.9 | 12.9 | 23.5*
CCOC(=O)[C@]12Cc3ccccc3[C@H]1N(C(C)C)C(=O)c1ccccc12 | -2.4 | / | 13.4 | -1.2 | 6.4 | /
O=[N+]([O-])c1cccc(CN2CC=C(c3ccc(F)cc3)CC2)c1 | 0.3 | -9.8 | 56.9* | -0.7 | 14.0 | 52.6*
CC1=Nc2ccccc2/C1=C/c1c(O)[nH]c(=O)[nH]c1=O | -7.7 | 1.8 | -3.7 | -0.4 | 36.1* | /
CCC(c1nnnn1-c1ccc2c(c1)OCCO2)N1CCC2(CC1)C(=O)NCN2c1ccccc1 (stereo unspecified) | 1.1 | / | 5.1 | 2.8 | 18.1 | /
O=C1NCN(c2ccccc2)C12CCN(C(c1cccc3ccccc13)c1nnnn1C1CCCC1)CC2 (stereo unspecified) | 2.6 | / | 76.8* | 4.0 | -0.6 | 18.8
CC(=O)OC(C)(C)/C=C/C(=O)[C@](C)(O)C1[C@H](O)C[C@@]2(C)C3CC=C4C(C[C@H](O)C(=O)C4(C)C)[C@]3(C)C(=O)C[C@]12C (stereo partly specified) | -28.9 | 0.0 | -2.6 | -3.2 | -13.9 | /
O=C(Nc1ccc(OC(=O)N2CCCCC2)cc1)N1CCOCC1 | -3.5 | -3.0 | -9.4 | -0.4 | -14.2 | /
C=C1C(C)C2C(Cc3ccccc3)NC(=O)C23C(OC(C)=O)C=CC(C)(O)CC(C)CC=CC3C1O (stereo unspecified) | 12.5 | 0.7 | -7.1 | 60.4* | 7.2 | /
C=C1[C@@H](C)[C@H]2[C@H](Cc3ccccc3)NC(=O)[C@]23OC(=O)/C=C/[C@H](O)CCC[C@@H](C)C/C=C/[C@H]3[C@@H]1O | 10.3 | 2.2 | 1.0 | 40.1* | 6.6 | /
CCn1c(O)c(C=Nc2ccc(S(N)(=O)=O)cc2)c(=O)[nH]c1=S | 18.8 | 1.8 | -8.2 | 0.9 | 38.3* | /
CC(=O)OC1CCC2(/C=N/O)C(=CCC3C4CCC(=O)C4(C)CCC32)C1 (stereo unspecified) | 3.2 | -2.2 | -1.6 | -0.2 | 14.4 | /
COc1ccc(C(c2nnnn2-c2ccc3c(c2)OCCO3)N2CCC3(CC2)C(=O)NCN3c2ccccc2)cc1 (stereo unspecified) | -12.3 | / | 62.8* | 0.2 | 1.9 | -1.9
